Assay results from ChEMBL document CHEMBL1135463 (J Med Chem, 2002).
Values after ≈ are worked out from the molar mass of the structure shown. Active and inactive are the calls of the source. The rule behind the calls is not given here.

Columns and labels:
Candida albicans = assay: The minimum inhibitory concentration (MIC) that inhibits all visible growth of the Candida albicans (fungus) at 64 ug/mL; NI is no inhibition; type: functional, organism-based
Method in brief: (§1)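 Broth microdilution following NCCLS reference methods (M7-A4 for aerobic bacteria, the yeast broth dilution standard for fungi). MIC is the lowest compound concentration giving optically clear wells, with no visible growth of the test organism.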

Enterobacter cloacae = assay: The minimum inhibitory concentration (MIC) that inhibits all visible growth of the Enterobacter cloacae (bacteria) at 64 ug/mL; NI is no inhibition; type: functional, organism-based; method in brief: as §1
Escherichia coli = assay: The minimum inhibitory concentration (MIC) that inhibits all visible growth of the Escherichia coli (bacteria) at 64 ug/mL; NI is no inhibition; type: functional, organism-based; method in brief: as §1
P388 [1] = assay: In vitro inhibition of P388 (murine leukemia) cell proliferation.; type: functional; settings: Mus musculus, read-out: ED50 (the source's name)
Neisseria gonorrhoeae [2] = assay: The minimum inhibitory concentration (MIC) that inhibits all visible growth of the Neisseria gonorrhoeae (bacteria); value may ranges from (32 - 64); type: functional; method in brief: as §1
[3] = In vitro growth inhibition of NCI-H460 (human non-small cell lung carcinoma) cell line.; type: functional
KM-20L2 [4] = assay: In vitro growth inhibition of KM20L2 cell line.; type: functional; settings: Homo sapiens
Staphylococcus aureus = assay: The minimum inhibitory concentration (MIC) that inhibits all visible growth of the Staphylococcus aureus (bacteria) at 64 ug/mL; NI is no inhibition; type: functional, organism-based; method in brief: as §1
Streptococcus pneumoniae [5] = assay: The minimum inhibitory concentration (MIC) that inhibits all visible growth of the Streptococcus pneumoniae (bacteria); type: functional; method in brief: as §1
Micrococcus luteus = assay: the minimum inhibitory concentration (MIC) that inhibits all visible growth of the Micrococcus luteus (bacteria) at 64 ug/mL; NI is no inhibition; type: functional, organism-based; method in brief: as §1
[6] = tested on: Stenotrophomonas maltophilia; assay: The minimum inhibitory concentration (MIC) that inhibits all visible growth of the Stenotrophomonas maltophilia (bacteria) at 64 ug/mL; NI is no inhibition; type: functional, organism-based; method in brief: as §1
Enterococcus faecalis [7] = assay: the minimum inhibitory concentration (MIC) that inhibits all visible growth of the Enterococcus faecalis (bacteria) at 64 ug/mL; NI is no inhibition; type: functional, organism-based; method in brief: as §1
BXPC-3 [8] = assay: In vitro growth inhibition of BXPC-3 (human pancreatic adenocarcinoma) cell line.; type: functional
SF-268 [9] = assay: In vitro growth inhibition of central nervous system SF-268 cell line.; type: functional; settings: Homo sapiens
DU-145 [10] = assay: In vitro growth inhibition of DU-145 (human prostate carcinoma) cell line.; type: functional
Cryptococcus neoformans = assay: Minimum inhibitory concentration (MIC) that inhibits all visible growth of the Cryptococcus neoformans (fungus) at 64 ug/mL; NI is no inhibition; type: functional, organism-based; method in brief: as §1
Enterococcus faecalis [11] = assay: The minimum inhibitory concentration (MIC) that inhibits all visible growth of the Enterococcus faecalis (bacteria) at 64 ug/mL; NI is no inhibition; type: functional, organism-based; method in brief: as §1
MCF7 = assay: Cell growth inhibition of breast MCF-7 cells, expressed as 50% reduction in the net protein increase; type: functional; settings: Homo sapiens
KM-20L2 [12] = assay: Cell growth inhibition of colon KM20L2 cells, expressed as 50% reduction in the net protein increase; type: functional; settings: Homo sapiens
Method in brief: (§2)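 Human tumour lines kept in 5% FBS/RPMI-1640, plated and incubated 24 h before compound dilutions were added. Exposure 48 h, then TCA fixation, washing and sulforhodamine B staining, with optical density read on a plate reader. GI50 is the concentration giving a 50% reduction in net protein increase, calculated from the OD data.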

Neisseria gonorrhoeae [13] = assay: The minimum inhibitory concentration (MIC) that inhibits all visible growth of the Neisseria gonorrhoeae (bacteria); type: functional; method in brief: as §1
BXPC-3 [14] = assay: Cell growth inhibition against pancreatic BXPC-3 cells, 50% reduction in the net protein increase; type: functional; settings: Homo sapiens; method in brief: as §2
Tubulin (Bos taurus) [15] = molecular target: T1, Tubulin (Bos taurus) (UniProt Q6B856+Q862L2+Q862F3); assay: Inhibition of radiolabeled [3H]colchicine binding to tubulin at a concentration of 5 uM of the compound; type: protein assay
Method in brief: (§3)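 [3H]colchicine 5.0 µM incubated with tubulin 1.0 µM plus inhibitor at the stated level, 10 min at 37 °C, then colchicine binding measured. Reported as percent inhibition.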

Tubulin [16] = molecular target: T2, Tubulin (Bos taurus, UniProt Q6B856+Q862L2+Q862F3); assay: (§4) Inhibition of tubulin polymerization reported as IC50; type: functional
DU-145 [17] = assay: Cell growth inhibition of prostate DU-145 cells, expressed as 50% reduction in the net protein increase; type: functional; settings: Homo sapiens; method in brief: as §2
SF-268 [18] = assay: Cell growth inhibition of central nervous system (CNS) SF-268 cells, expressed as 50% reduction in the net protein increase; type: functional; settings: Homo sapiens; method in brief: as §2
P388 [19] = assay: Evaluated for cell growth inhibition of the mouse leukemia P388 cells in 10% horse serum/Fisher media; type: functional; settings: read-out: ED50 (the source's name)
Method in brief: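 Murine P388 leukaemia cells grown in 10% horse serum/Fisher medium, incubated 24 h, then compound dilutions added. After 48 h, cells counted on a Coulter Z1 particle counter and the ED50 for growth inhibition calculated.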

NCI-H460 = assay: Cell growth inhibition of lung-NSC NCI-H460 cells, expressed as 50% reduction in the net protein increase; type: functional; settings: Homo sapiens; method in brief: as §2
Streptococcus pneumoniae [20] = assay: The minimum inhibitory concentration (MIC) that inhibits all visible growth of the Streptococcus pneumoniae (bacteria) at 64 ug/mL; NI is no inhibition; type: functional, organism-based; method in brief: as §1
Tubulin (Bos taurus) [21] = molecular target: T1, Tubulin (Bos taurus); assay: Inhibition of radiolabeled [3H]colchicine binding to tubulin at a concentration of 2 uM of the compound; type: protein assay; method in brief: as §3
Tubulin [22] = molecular target: T2, Tubulin; assay: as §4; type: functional; remark: listed apart in the source
Method in brief: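 Tubulin at 10 µM with a range of drug concentrations. Extent of assembly read after 20 min at 30 °C. IC50 taken from the concentration needed to halve assembly.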

MIC (Candida albicans) | MIC (Enterobacter cloacae) | MIC (Escherichia coli) | MIC (Staphylococcus aureus) | MIC (Micrococcus luteus) | MIC [6] | MIC (Enterococcus faecalis [7]) | MIC (Cryptococcus neoformans) | MIC (Enterococcus faecalis [11]) | inhibition (Tubulin (Bos taurus) [15]) [%] | SMILES | EC50 (P388 [1]) [µg/mL] | GI50 [3] [µg/mL] | GI50 (KM-20L2 [4]) [µg/mL] | GI50 (BXPC-3 [8]) [µg/mL] | GI50 (SF-268 [9]) [µg/mL] | GI50 (DU-145 [10]) [µg/mL] | GI50 (MCF7) [µg/mL] | GI50 (KM-20L2 [12]) [µg/mL] | GI50 (SF-268 [18]) [µg/mL] | EC50 (P388 [19]) [µg/mL] | other results
inactive | inactive | inactive | inactive | inactive | inactive | inactive | inactive | inactive |  | COc1cc(OC)cc(C(=O)c2ccc(O)cc2)c1 | 24.8 (≈ 96 µM) | 3 (≈ 11.6 µM) | 3.6 (≈ 13.9 µM) | 4 (≈ 15.5 µM) | 3.8 (≈ 14.7 µM) | 4.1 (≈ 15.9 µM) | 2.2 (≈ 8.52 µM) |  |  |  | MIC (Neisseria gonorrhoeae [2]): 64 µg/mL (≈ 248 µM); MIC (Streptococcus pneumoniae [5]): 64 µg/mL (≈ 248 µM)
inactive | inactive | inactive | inactive | inactive | inactive | inactive | inactive | inactive | 69 | COc1ccc(C(=O)c2cc(OC)cc(OC)c2)cc1 |  |  |  |  |  |  |  | 0.42 (≈ 1.54 µM) | 0.86 (≈ 3.16 µM) | 1.23 (≈ 4.52 µM) | MIC (Neisseria gonorrhoeae [13]): 32 µg/mL (≈ 118 µM); GI50 (BXPC-3 [14]): 0.42 µg/mL (≈ 1.54 µM); IC50 (Tubulin [16]): 2600 nM; GI50 (DU-145 [17]): 1.2 µg/mL (≈ 4.41 µM); GI50 (NCI-H460): 0.53 µg/mL (≈ 1.95 µM); MIC (Streptococcus pneumoniae [20]): inactive; inhibition (Tubulin (Bos taurus) [21]): 47%
 |  |  |  |  |  |  |  |  |  | COc1cc(/C=C\c2ccc(OP(=O)(OCc3ccccc3)OCc3ccccc3)cc2)cc(OC)c1 | 4.45 (≈ 8.62 µM) | 10.7 (≈ 20.7 µM) | 24.7 (≈ 47.8 µM) | 5.4 (≈ 10.5 µM) | 38.5 (≈ 74.5 µM) | 35.6 (≈ 68.9 µM) | 9 (≈ 17.4 µM) |  |  |  | 
 |  |  |  |  |  |  |  |  |  | COc1ccc(/C=C/c2cc(O)cc(O)c2)cc1 [RESVERATROL 4'-METHYL ETHER] | 28.9 (≈ 119 µM) | 6.8 (≈ 28.1 µM) | 3.8 (≈ 15.7 µM) | 6.3 (≈ 26 µM) | 3.1 (≈ 12.8 µM) | 2.7 (≈ 11.1 µM) | 3.4 (≈ 14 µM) |  |  |  | 
 |  |  |  |  |  |  |  |  | 85 | COc1ccc(C(=O)c2cc(OC)c(OC)c(OC)c2)cc1O [PHENSTATIN] |  |  |  |  |  |  |  | 0.04 (≈ 0.126 µM) | 0.052 (≈ 0.163 µM) | 0.0033 (≈ 0.0104 µM) | IC50 (Tubulin [22]): 1100 nM; GI50 (NCI-H460): 0.0057 µg/mL (≈ 0.0179 µM); inhibition (Tubulin (Bos taurus) [21]): 73%
